In ChEMBL document CHEMBL1142991, “Structure-activity relationship study to understand the estrogen receptor-dependent gene activation of aryl- and alkyl-substituted 1H-imidazoles” (J Med Chem, 2007):
Activity calls are given as the source filed them. No cut-off for these calls is given here.

How the values were obtained:
MCF7-2A [1] = experiment: Activation of transcriptional activity at ERalpha expressed in MCF7-2a cells assessed as luciferase expression at 10 uM relative to estradiol; assay type: functional, cell-based, Homo sapiens; conditions: for EC50: Homo sapiens, MCF7-2A, in the assay text read “relative to estradiol” for “at 10 uM relative to estradiol”
How it was run: (§1)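 Reporter cells: MCF-7-2a (stable ERE_wtcluc) kept one week in DMEM with L-glutamine, antibiotics, dextran/charcoal-treated BCS (50 mL/L); seeded ~2.2 × 10⁵ cells/mL in six-well plates, compound added after 24 h at 10^-5 to 10^-10 M, 50 h incubation; lysed, luciferase luminescence read 10 s, normalized to Bradford protein; expressed as % of 10^-8 M estradiol; triplicate, single experiment.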

MCF7-2A [2] = experiment: Activation of transcriptional activity at ERalpha expressed in MCF7-2a cells assessed as luciferase expression relative to estradiol; assay type: functional, cell-based; conditions: Homo sapiens; how it was run: as §1
[3] = target: T1, Estrogen receptor (Bos taurus) (UniProt P49884); experiment: Displacement of [3H]estradiol from calf ER alpha after 16 hrs relative to estradiol
T1 sequence (whole entry): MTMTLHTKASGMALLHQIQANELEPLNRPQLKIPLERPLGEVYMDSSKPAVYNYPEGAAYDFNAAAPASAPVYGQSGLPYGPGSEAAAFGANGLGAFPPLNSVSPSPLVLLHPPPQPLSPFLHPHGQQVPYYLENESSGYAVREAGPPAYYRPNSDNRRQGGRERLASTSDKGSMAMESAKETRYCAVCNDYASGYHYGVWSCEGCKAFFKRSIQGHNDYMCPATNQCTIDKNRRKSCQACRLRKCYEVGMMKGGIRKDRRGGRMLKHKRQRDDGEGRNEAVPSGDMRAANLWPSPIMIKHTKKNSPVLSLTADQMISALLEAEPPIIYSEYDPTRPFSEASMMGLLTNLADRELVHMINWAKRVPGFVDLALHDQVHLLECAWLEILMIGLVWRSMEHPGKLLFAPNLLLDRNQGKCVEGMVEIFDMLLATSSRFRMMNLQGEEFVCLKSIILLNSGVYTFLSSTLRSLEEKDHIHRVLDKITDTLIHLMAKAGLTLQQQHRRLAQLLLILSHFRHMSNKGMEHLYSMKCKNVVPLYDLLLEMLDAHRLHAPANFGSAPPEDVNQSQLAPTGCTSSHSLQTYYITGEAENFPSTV
How it was run: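 Calf uterine cytosol as receptor source, shaken with 17β-[³H]estradiol and competitor at 4 °C for 16 h; dextran-coated charcoal stop, centrifugation, supernatant radioactivity counted. Six competitor concentrations; % bound label plotted against log concentration, and the concentration giving 50% displacement taken for competitor and for unlabeled estradiol to give relative binding affinity.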

Homo sapiens = species on record: Homo sapiens; experiment: Decrease in COX activity

SMILES | Activity (MCF7-2A [1]) | RBA [3] | also measured
CCc1c(-c2ccc(O)cc2)nc(-c2ccc(O)cc2)n1-c1ccccc1 | 60% | – | –
CCc1c(-c2ccc(O)cc2)nc(-c2ccccc2)n1-c1ccc(O)cc1 | 90% | – | EC50 (MCF7-2A [2]): 61 nM
Oc1ccc(-c2nc(-c3ccc(O)cc3Cl)n(-c3ccc(O)cc3)c2-c2ccccc2)cc1 | 50% | – | –
Oc1ccc(-n2cc(-c3ccc(O)cc3Cl)nc2-c2ccc(O)cc2Cl)cc1 | – | 0.09% | Activity (Homo sapiens): Active
Cc1c(-c2ccc(O)cc2Cl)nc(-c2ccc(O)cc2Cl)n1-c1ccc(O)cc1 | – | 0.11% | –
Oc1ccc(-c2nc(-c3ccc(O)cc3Cl)c(-c3ccccc3)n2-c2ccc(O)cc2)cc1 | 40% | – | –
Oc1ccc(-c2nc(-c3ccc(O)cc3)n(-c3ccc(O)cc3)c2-c2ccccc2)cc1 | 100% | – | EC50 (MCF7-2A [1]): 350 nM
Cc1c(-c2ccc(O)cc2)nc(-c2ccc(O)cc2)n1-c1ccc(O)cc1 | 100% | – | EC50 (MCF7-2A [1]): 140 nM
Oc1ccc(-c2nc(-c3ccc(O)cc3Cl)cn2-c2ccc(O)cc2)cc1 | – | – | Activity (Homo sapiens): Active
Oc1ccc(-c2cn(-c3ccc(O)cc3)c(-c3ccc(O)cc3Cl)n2)cc1 | – | – | Activity (Homo sapiens): inactive
CCc1c(-c2ccc(O)cc2)nc(-c2ccc(O)cc2)n1-c1ccc(O)cc1 | 140% | 0.11% | EC50 (MCF7-2A [1]): 77 nM
CCc1c(-c2ccc(O)cc2)nc(-c2ccc(O)cc2Cl)n1-c1ccc(O)cc1 | – | 0.19% | EC50 (MCF7-2A [2]): 480 nM
